From PubChem BioAssay come the findings set out here.

Calls of active or inactive are those of the source. Cut-off read from the data, not from the text of the source, unless noted: active = inhibition above about 30%; inactive = the rest.

Test [1] in a line: reduced viability of SK-BR-3 breast cancer cells – cell-based, 24 h, human, pilot screen (AID 572;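 active = viability at or below 10% of carrier control in both of two separate runs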;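 note: compound exposure lasted between 18 and 24 h rather than exactly 24 h; 100% = carrier-treated control wells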). Particulars: SK-BR-3 viability, CellTiter-Glo luminescence, at 10 µM, stronger effect = lower value.
A short description of test [2]: HUVEC growth inhibition – cell-based, human, primary screen (AID 575;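 active = viability at or below 30% in both replicate assays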;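 note: 100% = median of untreated cell wells with 0.1% DMSO on each plate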). Conditions: HUVEC proliferation, CellTiter-Glo luminescence, 72 h; at 10 µM; stronger effect = lower value. The essentials: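 Test system: primary human umbilical vein endothelial cells; medium: endothelial basal medium with 2% FBS plus growth supplements; dosing: 10 µM compound only; times: 72 h treatment at 37 °C; signal: CTG luminescence; read-out: % viability relative to median vehicle-well signal on each plate; control set: vehicle and MePR control wells; plate: 384-well, collagen-coated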

The nature of test [3]: H69AR cell proliferation blockers – human, duplicate replicates, primary screen (AID 580;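 active = viability at or under a set limit in both replicates, limit being median viability minus 3 SD, cut at about 48% in these data, passing the limit was not always enough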;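 note: 100% = mean luminescence of untreated wells and 0% = no signal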). Particulars: H69AR lung tumor cells viability, ATP luminescence, 72 h; at 10 µM; stronger effect = lower value.
Test [4] is described as follows: MRP1 drug-resistance reversers in H69AR cells – cell-based, doxorubicin co-treatment, pilot screen (AID 601;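 active = viability loss from added drug above about 55%, and viability with drug at most 40%, in both replicates, limit read from the data, passing the limit was not always enough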). Conditions: CellTiter-Glo, 72 h, at 10 µM; for differential viability (reversal): stronger effect = higher value.
Test [5] is described as follows: yeast transport mutant growth inhibition pilot in 384-well plates, post-Golgi transport modulator project (AID 636; in the data active = inhibition above about 31%). Particulars: absorbance 615 nm, about 18 h, stronger effect = higher value.
Test [6] is described as follows: growth suppression of yeast trafficking mutant, preliminary HTS, modulators of trafficking downstream of Golgi apparatus project, 1536-format plate, OD 615 nm (AID 637). Particulars: yeast transport mutant growth, absorbance 615 nm, 18 h; stronger effect = higher value.
The mark [7] stands for this setting: H69AR cells + 2 uM doxorubicin, measured here: viability with 2 uM doxorubicin, stronger effect = lower value.
Setting [8] is: H69AR cells, compound alone cytotoxicity.

`CCN1CCc2c(C#N)c(N3CCCCC3)nc(NCc3ccccc3)c2C1`: the viability in test [1] is 103% (inactive); in test [2], 2.17% (active); in test [3], 16.3% (active); in test [4] (setting [7]) it was 26.4%; in test [4] (setting [8]), 16.3%. Besides, the differential viability (reversal) in test [4] (H69AR cells + 2 uM doxorubicin) was -10.1% (inactive). The inhibition in test [5] is -4.4% (inactive); in test [6], 16.6% (inactive).
On to `O=C(CSc1nccn1Cc1ccccc1)Nc1nccs1`, for which the viability in test [1] was 90% (inactive); in test [2], 98.6% (inactive); in test [3] it was 108% (inactive); in test [4] (setting [7]), 101%; in test [4] (setting [8]), 108%. The differential viability (reversal) in test [4] (H69AR cells + 2 uM doxorubicin) is 6.88% (inactive). Further, the inhibition in test [5] was -0.26% (inactive); in test [6] it was 1.48% (inactive).
Regarding `Nc1ccc(S(=O)(=O)Nc2ccccn2)cc1`, the viability in test [1] was 143% (inactive); in test [2] it was 102% (inactive); in test [3], 91.3% (inactive); in test [4] (setting [7]) it was 81%; in test [4] (setting [8]), 91.3%. Also, in test [4] (H69AR cells + 2 uM doxorubicin), the differential viability (reversal) was 10.3% (inactive). Besides, the inhibition in test [5] is 0.78% (inactive); in test [6] it was -1.17% (inactive).
Turning to `c1ccc(-c2cc(CSc3nc4ccccc4[nH]3)on2)cc1`, the viability was 94% (inactive) in test [1]; 91.8% (inactive) in test [2]; 102% (inactive) in test [3]; 86.5% in test [4] (setting [7]); 102% in test [4] (setting [8]). In test [4] (H69AR cells + 2 uM doxorubicin), the differential viability (reversal) was 15.5% (inactive). Moreover, the inhibition in test [5] is -6.13% (inactive); in test [6] it was 3.09% (inactive).
On to `CN1CC=C2C(C#N)=C(N)C(C#N)(C#N)C(c3cccc(Cl)c3Cl)C2C1` (centres undefined), for which the viability in test [1] was 115% (inactive); in test [2], 69.7% (inactive); in test [3] it was 61.1% (inactive); in test [4] (setting [7]), 60.1%; in test [4] (setting [8]), 61.1%. Moreover, in test [4] (H69AR cells + 2 uM doxorubicin), the differential viability (reversal) is 1.02% (inactive). Further, the inhibition in test [5] was -4.67% (inactive); in test [6] it was 2.13% (inactive).
On to `OC(CCCN1CCC(O)(c2ccc(Cl)cc2)CC1)c1ccc(F)cc1` (centres undefined), for which the viability in test [1] was 89% (inactive); in test [2], 73.1% (inactive); in test [3] it was 66.1% (inactive); in test [4] (setting [7]) it was 72.3%; in test [4] (setting [8]), 66.1%. Moreover, the differential viability (reversal) in test [4] (H69AR cells + 2 uM doxorubicin) was -6.19% (inactive). Further, the inhibition in test [5] is 2.47% (inactive); in test [6], 4.5% (inactive).
For the molecule `OC[C@H]1O[C@@H](n2cnc3c(Nc4ccccc4)ncnc32)[C@H](O)[C@@H]1O`, the viability in test [1] was 95% (inactive); in test [2], 71.9% (inactive); in test [3] it was 84.4% (inactive); in test [4] (setting [7]), 82.1%; in test [4] (setting [8]), 84.4%. Also, in test [4] (H69AR cells + 2 uM doxorubicin), the differential viability (reversal) was 2.24% (inactive). Also, the inhibition in test [5] is -2.34% (inactive); in test [6] it was 1.17% (inactive).
Regarding `CCCCCn1c(CN2CCN(c3cccc(Cl)c3)CC2)nc2c1c(=O)n(C)c(=O)n2C`, the viability is 97% (inactive) in test [1]; 69.2% (inactive) in test [2]; 88% (inactive) in test [3]; 49.5% in test [4] (setting [7]); 88% in test [4] (setting [8]). In addition, in test [4] (H69AR cells + 2 uM doxorubicin), the differential viability (reversal) was 38.5% (inactive). Moreover, the inhibition was 7.7% (inactive) in test [5] and 11.6% (inactive) in test [6].
For the molecule `CN1CCC(=C2c3ccccc3C=Cc3ccccc32)CC1`, the viability is 100% (inactive) in test [1]; 52.6% (inactive) in test [2]; 82.4% (inactive) in test [3]; 73.4% in test [4] (setting [7]); 82.4% in test [4] (setting [8]). Also, the differential viability (reversal) in test [4] (H69AR cells + 2 uM doxorubicin) was 9.07% (inactive). The inhibition in test [5] is -0.65% (inactive); in test [6], 1% (inactive).
For `O=C(COC(=O)CCOc1ccccc1)Nc1ccc(Cl)cn1`, the viability is 75% (inactive) in test [1]; 102% (inactive) in test [2]; 91% (inactive) in test [3]; 108% in test [4] (setting [7]); 91% in test [4] (setting [8]). Moreover, the differential viability (reversal) in test [4] (H69AR cells + 2 uM doxorubicin) was -17% (inactive). The values for the inhibition in test [5] and in test [6] were -2.74% (inactive) and -4.36% (inactive), respectively.
For the molecule `Cn1c(C(=O)NCc2cccnc2)cc2sccc21`, the viability in test [1] was 115% (inactive); in test [2], 102% (inactive); in test [3] it was 93% (inactive); in test [4] (setting [7]) it was 95.8%; in test [4] (setting [8]) it was 93%. In addition, the differential viability (reversal) in test [4] (H69AR cells + 2 uM doxorubicin) was -2.84% (inactive). Also, the values for the inhibition in test [5] and in test [6] were 5.21% (inactive) and 11.1% (inactive), respectively.
Regarding `O=C1OCCC1Sc1ncnc2sccc12` (centres undefined), the viability in test [1] was 78% (inactive); in test [2], 107% (inactive); in test [3], 104% (inactive); in test [4] (setting [7]) it was 82.3%; in test [4] (setting [8]), 104%. Besides, the differential viability (reversal) in test [4] (H69AR cells + 2 uM doxorubicin) was 21.8% (inactive). The inhibition in test [5] was -4.93% (inactive); in test [6], -2.18% (inactive).
Regarding `Cc1c(C(=O)NCc2ccccn2)sc2nc(-c3ccc(F)cc3)cn12`, the viability is 119% (inactive) in test [1]; 89.4% (inactive) in test [2]; 95.4% (inactive) in test [3]; 82.3% in test [4] (setting [7]); 95.4% in test [4] (setting [8]). Moreover, the differential viability (reversal) in test [4] (H69AR cells + 2 uM doxorubicin) is 13.1% (inactive). Also, the figures for the inhibition in test [5] and in test [6] were -3.12% (inactive) and 3.77% (inactive), respectively.
In the case of `CC(=O)N1CN(C2CCCC2)Cc2c1sc1c2CCCC1`, the viability in test [1] is 95% (inactive); in test [2], 103% (inactive); in test [3], 101% (inactive); in test [4] (setting [7]), 117%; in test [4] (setting [8]), 101%. For the same molecule, the differential viability (reversal) in test [4] (H69AR cells + 2 uM doxorubicin) is -16% (inactive). The inhibition in test [5] was -8.22% (inactive); in test [6], 0.36% (inactive).
For `O=C(Nc1ncc2c(n1)CC(c1ccccc1)CC2=O)c1ccco1` (centres undefined), the viability in test [1] is 102% (inactive); in test [2], 98.3% (inactive); in test [3], 81.8% (inactive); in test [4] (setting [7]) it was 76.7%; in test [4] (setting [8]) it was 81.8%. In addition, the differential viability (reversal) in test [4] (H69AR cells + 2 uM doxorubicin) is 5.16% (inactive). The results for the inhibition in test [5] and in test [6] were -5.21% (inactive) and -0.16% (inactive), respectively.
On to `CCCCn1c(=O)[nH]c(=O)c2c1nc(COc1ccc(C#N)cc1)n2CCC`, for which the viability in test [1] was 106% (inactive); in test [2] it was 83.1% (inactive); in test [3], 88% (inactive); in test [4] (setting [7]), 76.7%; in test [4] (setting [8]) it was 88%. Further, the differential viability (reversal) in test [4] (H69AR cells + 2 uM doxorubicin) was 11.3% (inactive). In addition, the values for the inhibition in test [5] and in test [6] were -1.04% (inactive) and -2.46% (inactive), respectively.
As to `O=C(CSc1nc2ccccc2o1)N1CCN(C(=O)c2ccco2)CC1`, the viability in test [1] is 117% (inactive); in test [2], 102% (inactive); in test [3] it was 94.5% (inactive); in test [4] (setting [7]), 93.3%; in test [4] (setting [8]) it was 94.5%. Besides, in test [4] (H69AR cells + 2 uM doxorubicin), the differential viability (reversal) was 1.25% (inactive). Moreover, the inhibition in test [5] was -6.67% (inactive); in test [6], -1.45% (inactive).
`COCCCn1nnnc1SCC(=O)Nc1nc(C)c(C)s1`: the viability in test [1] is 109% (inactive); in test [2], 89.2% (inactive); in test [3] it was 88.1% (inactive); in test [4] (setting [7]) it was 85.6%; in test [4] (setting [8]) it was 88.1%. Besides, the differential viability (reversal) in test [4] (H69AR cells + 2 uM doxorubicin) is 2.5% (inactive). The inhibition in test [5] is -2.88% (inactive); in test [6] it was 1.13% (inactive).
As to `COC(=O)CCC(=O)CN`, the viability in test [1] is 111% (inactive); in test [2], 92.9% (inactive); in test [3] it was 88.6% (inactive); in test [4] (setting [7]), 92.8%; in test [4] (setting [8]), 88.6%. The differential viability (reversal) in test [4] (H69AR cells + 2 uM doxorubicin) was -4.23% (inactive). The inhibition in test [5] was -1.3% (inactive); in test [6], 5.67% (inactive).
`Cn1c(=O)[nH]c(=O)c2c1nc(N1CCc3ccccc3C1)n2CCSc1nc2ccccc2s1`: the viability is 72% (inactive) in test [1]; 79.5% (inactive) in test [2]; 75.2% (inactive) in test [3]; 73.7% in test [4] (setting [7]); 75.2% in test [4] (setting [8]). The differential viability (reversal) in test [4] (H69AR cells + 2 uM doxorubicin) is 1.51% (inactive). Moreover, the inhibition is -5.48% (inactive) in test [5] and 2.9% (inactive) in test [6].
On to `CCCC(=O)Nc1c2c(nn1-c1ccc(OC)cc1)CS(=O)C2` (centres undefined), for which the viability in test [1] is 103% (inactive); in test [2], 109% (inactive); in test [3], 102% (inactive); in test [4] (setting [7]), 92.8%; in test [4] (setting [8]), 102%. Besides, the differential viability (reversal) in test [4] (H69AR cells + 2 uM doxorubicin) is 9.39% (inactive). Besides, the inhibition is -2.73% (inactive) in test [5] and 6.07% (inactive) in test [6].
For `CC(C)OC(=O)c1ccc(NC(=O)C2C3CC4OC(=O)C2C4C3)cc1` (centres undefined), the viability was 104% (inactive) in test [1]; 91.8% (inactive) in test [2]; 95.6% (inactive) in test [3]; 88.5% in test [4] (setting [7]); 95.6% in test [4] (setting [8]). Besides, the differential viability (reversal) in test [4] (H69AR cells + 2 uM doxorubicin) was 7.04% (inactive). Besides, the results for the inhibition in test [5] and in test [6] were -1.49% (inactive) and -4.91% (inactive), respectively.
Take `Cn1c(=O)c2[nH]cnc2n(C)c1=O`: the viability is 101% (inactive) in test [1]; 107% (inactive) in test [2]; 97.4% (inactive) in test [3]; 92.1% in test [4] (setting [7]); 97.4% in test [4] (setting [8]). In test [4] (H69AR cells + 2 uM doxorubicin), the differential viability (reversal) is 5.22% (inactive). Besides, the inhibition in test [5] is -1.3% (inactive); in test [6] it was -2.83% (inactive).
